We go through two compounds from BindingDB's records for doi:10.1021/jm00148a007 (1985).

The structures appear in SMILES notation.

For test [1], the target named is T1, Histamine H2 receptor (Cavia porcellus, UniProt P47747). The test is described as follows: Antagonistic activity against H2 receptor in guinea pig was evaluated. The method in brief: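 Isolated guinea pig atrium preparation loaded with 400-mg tension, with propranolol (0.5 μM) present throughout. Histamine concentration-response curves were run with and without several antagonist concentrations (B). The dose ratio x was taken from histamine concentrations giving half-maximal responses. K_B was calculated as B/(x − 1), and pA2 = −log K_B.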

In test [2] the target is T1, Histamine H2 receptor. The test is described as follows: Antagonistic activity against H2 receptor in guinea pig.

T1 sequence (P47747 whole entry): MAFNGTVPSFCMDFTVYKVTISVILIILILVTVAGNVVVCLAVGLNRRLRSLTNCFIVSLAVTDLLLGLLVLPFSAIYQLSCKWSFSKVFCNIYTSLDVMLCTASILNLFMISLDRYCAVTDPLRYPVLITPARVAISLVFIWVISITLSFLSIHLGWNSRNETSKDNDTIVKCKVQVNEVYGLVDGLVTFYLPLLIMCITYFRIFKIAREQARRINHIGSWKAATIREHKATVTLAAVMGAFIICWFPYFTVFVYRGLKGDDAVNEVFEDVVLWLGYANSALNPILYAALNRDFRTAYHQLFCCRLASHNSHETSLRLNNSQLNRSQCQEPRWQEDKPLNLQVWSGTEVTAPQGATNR

On Histamine H2 receptor [1], `CSC(=NCCSCc1[nH]cnc1C)NCCCc1cnc[nH]1` displayed a Kd of 17.8 µM.

In turn, `Cc1nc[nH]c1CSCCNC(=N)NCCCc1cn(C)cn1` displayed a Kd at Histamine H2 receptor [2] of 1.58 µM.
